Assay results published in ChEMBL document CHEMBL3259756 (J Nat Prod, 2014).

Columns and labels:
[1] = molecular target: T1, ATP-dependent translocase ABCB1 (Homo sapiens, UniProt P08183); test: Inhibition of p-gp in doxorubicin-resistant human Saos2 cells assessed as potentiation of doxorubicin-induced cytotoxicity by measuring cell survival at 1 ug/mL pretreated for 30 mins followed by 1 ug/mL doxorubicin addition measured after 72 hrs by MTT assay relative to doxorubicin-treated cell; type: cell-based; settings: saos-2, 72 h
T1 sequence (P08183 whole entry): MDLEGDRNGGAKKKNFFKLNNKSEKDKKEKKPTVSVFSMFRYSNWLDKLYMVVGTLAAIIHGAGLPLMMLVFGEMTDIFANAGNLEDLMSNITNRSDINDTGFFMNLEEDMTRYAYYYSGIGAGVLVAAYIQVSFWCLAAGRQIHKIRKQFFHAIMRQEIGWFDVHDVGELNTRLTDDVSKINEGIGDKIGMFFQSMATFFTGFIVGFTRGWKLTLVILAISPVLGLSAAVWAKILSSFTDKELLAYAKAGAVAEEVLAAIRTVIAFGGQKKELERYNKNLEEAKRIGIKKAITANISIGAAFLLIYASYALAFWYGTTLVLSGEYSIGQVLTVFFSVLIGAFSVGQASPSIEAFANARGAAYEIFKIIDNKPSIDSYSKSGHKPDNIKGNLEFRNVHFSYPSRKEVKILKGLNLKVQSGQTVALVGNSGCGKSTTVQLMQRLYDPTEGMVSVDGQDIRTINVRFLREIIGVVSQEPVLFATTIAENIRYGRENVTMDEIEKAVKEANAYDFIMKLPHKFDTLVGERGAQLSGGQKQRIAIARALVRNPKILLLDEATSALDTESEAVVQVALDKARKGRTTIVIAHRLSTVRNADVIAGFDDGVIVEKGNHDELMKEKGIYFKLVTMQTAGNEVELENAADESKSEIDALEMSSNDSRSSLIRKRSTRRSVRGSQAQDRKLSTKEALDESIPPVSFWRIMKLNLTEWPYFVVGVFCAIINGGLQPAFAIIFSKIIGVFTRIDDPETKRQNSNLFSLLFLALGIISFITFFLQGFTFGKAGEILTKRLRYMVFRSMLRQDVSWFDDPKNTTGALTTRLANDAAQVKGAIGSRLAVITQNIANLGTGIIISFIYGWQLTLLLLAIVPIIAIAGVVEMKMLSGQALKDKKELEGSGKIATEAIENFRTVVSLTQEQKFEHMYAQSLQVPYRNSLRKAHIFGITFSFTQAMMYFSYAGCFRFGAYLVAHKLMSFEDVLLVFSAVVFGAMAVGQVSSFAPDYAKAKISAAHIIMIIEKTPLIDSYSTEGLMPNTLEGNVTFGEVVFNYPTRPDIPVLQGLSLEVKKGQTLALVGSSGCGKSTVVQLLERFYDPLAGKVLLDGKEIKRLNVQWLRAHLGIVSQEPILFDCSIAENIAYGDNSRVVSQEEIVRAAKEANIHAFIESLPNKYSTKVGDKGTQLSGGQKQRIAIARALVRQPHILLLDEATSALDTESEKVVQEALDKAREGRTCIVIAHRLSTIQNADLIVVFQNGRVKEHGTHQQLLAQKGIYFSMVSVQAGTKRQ
In short: (§1)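 MTT survival assay. Cells seeded 24 h beforehand (1 × 10^4 SAOS-2-DX or 5 × 10^3 Me30966 per well). Voacamine 0.5 or 1.0 μg/mL given alone or 30 min before doxorubicin (Me30966: 0.1 or 0.5 μg/mL; SAOS-2-DX: 0.5 or 1.0 μg/mL). Read at 24 h for Me30966 and 72 h for SAOS-2-DX. Three independent experiments, mean ± SD.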

[2] = Cytotoxicity against doxorubicin-resistant human Saos2 cells assessed as effect on cell survival up to 1 ug/mL after 72 hrs by MTT assay; type: cell-based; settings: saos-2, 72 h; in short: as §1
[3] = Cytotoxicity against wild type human Saos2 cells assessed as cell mortality at 0.1 to 5 ug/mL after 4 hrs by trypan blue staining-based flow cytometric analysis; settings: saos-2, 4 h
In short: (§2)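 Trypan blue exclusion read by flow cytometry. Cells exposed to voacamine at 0.1, 1.0 or 5.0 μg/mL (in DMSO; DMSO-only cultures as extra control) for 4 or 24 h, resuspended in ice-cold PBS, stained with trypan blue (final 0.8 μM) and analysed at once; % dead cells. Three independent experiments, mean ± SD.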

[4] = Cytotoxicity against wild type human Saos2 cells assessed as cell mortality at 5 ug/mL after 24 hrs by trypan blue staining-based flow cytometric analysis; settings: saos-2, 24 h; in short: as §2
[5] = Cytotoxicity against human AG1522 cells assessed as cell mortality at 0.1 to 5 ug/mL after 4 hrs by trypan blue staining-based flow cytometric analysis; in short: as §2
[6] = Cytotoxicity against human AG1522 cells assessed as cell mortality at 5 ug/mL after 24 hrs by trypan blue staining-based flow cytometric analysis; in short: as §2
[7] = Cytotoxicity against P-gp-deficient human Me30966 cells assessed as induction of morphological changes at 1 ug/mL by phase contrast microscopic analysis; type: ADME, cell-based
In short: (§3)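 Monolayers viewed by phase contrast microscopy against untreated controls. SAOS-2-DX given 1.0 μg/mL voacamine plus 1.0 μg/mL doxorubicin; Me30966 given 1.0 μg/mL voacamine plus 0.5 μg/mL doxorubicin.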

[8] = molecular target: T1, ATP-dependent translocase ABCB1; test: Inhibition of p-gp in doxorubicin-resistant human Saos2 cells assessed as potentiation of doxorubicin-induced cytotoxicity by measuring cell survival at 0.5 ug/mL pretreated for 30 mins followed by 1 ug/mL doxorubicin addition measured after 72 hrs by MTT assay relative to doxorubicin-treated cell; type: cell-based; settings: saos-2, 72 h; in short: as §1
[9] = Cytotoxicity against doxorubicin-resistant human Saos2 cells assessed as cell mortality at 5 ug/mL after 24 hrs by trypan blue staining-based flow cytometric analysis; settings: saos-2, 24 h; in short: as §2
[10] = molecular target: T1, ATP-dependent translocase ABCB1; test: Inhibition of p-gp in doxorubicin-resistant human Saos2 cells assessed as increase in intracellular doxorubicin retention at 1 ug/mL after 2 hrs by flow cytometric analysis; type: cell-based; settings: saos-2, 2 h
In short: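 Efflux by flow cytometry. Cells loaded 1 h with 1.0 μg/mL doxorubicin, washed in PBS, then reincubated 2 h at 37 °C in drug-free medium with or without voacamine (1.0 μg/mL) or cyclosporin A (5.0 μM). Detached, resuspended in ice-cold PBS, analysed for retained doxorubicin fluorescence. Three independent experiments, mean ± SD.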

P-gp (ABCB1) = P-gp (ABCB1) (Homo sapiens, UniProt P08183); test: Inhibition of p-gp in doxorubicin-resistant human Saos2 cells assessed as potentiation of doxorubicin-induced cytotoxicity by measuring cell survival at 1 ug/mL pretreated for 30 mins followed by 0.5 ug/mL doxorubicin addition measured after 72 hrs by MTT assay relative to doxorubicin-treated cell; type: cell-based, SAOS-2; settings: probe doxorubicin, read-out: Survival; in short: as §1
Sequence of P-gp (ABCB1) (P08183 whole entry): as above

[11] = Cytotoxicity against P-gp-deficient human Me30966 cells assessed as effect on cell survival at 0.5 to 1 ug/mL pretreated for 30 mins followed by 1 ug/mL doxorubicin addition measured after 24 hrs by MTT assay relative to doxorubicin-treated cell; type: ADME, cell-based
[12] = molecular target: T1, ATP-dependent translocase ABCB1; test: Inhibition of p-gp in doxorubicin-resistant human Saos2 cells assessed as potentiation of 1 ug/mL doxorubicin-induced cytotoxicity by measuring induction of morphological changes at 1 ug/mL by phase contrast microscopic analysis; type: cell-based; settings: saos-2; in short: as §3
[13] = molecular target: T1, ATP-dependent translocase ABCB1; test: Inhibition of p-gp in doxorubicin-resistant human Saos2 cells assessed as increase in doxorubicin uptake at 1 ug/mL after 3 hrs by flow cytometric analysis; type: cell-based; settings: saos-2, 3 h
In short: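 Doxorubicin accumulation by flow cytometry. Osteosarcoma or melanoma cells exposed for 3 h to doxorubicin 1.0 μg/mL alone, with voacamine 1.0 μg/mL, or with cyclosporin A 5.0 μM (control). Cells detached with EDTA/trypsin (10^6 cells/mL), resuspended in ice-cold PBS, 488 nm excitation. Three independent experiments, mean ± SD.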

[14] = molecular target: T1, ATP-dependent translocase ABCB1; test: Inhibition of p-gp in doxorubicin-resistant human Saos2 cells assessed as intracellular doxorubicin distribution in nuclei at 1 ug/mL after 2 to 3 hrs by laser scanning confocal microscopic analysis; type: cell-based; settings: saos-2
In short: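 Living SAOS-2-DX cells, with SAOS-2-WT for reference, treated with doxorubicin alone or with voacamine or cyclosporin A as in the flow cytometry uptake/efflux protocol. Intracellular, including nuclear, doxorubicin fluorescence located by laser scanning confocal microscopy.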

[15] = Cytotoxicity against P-gp-deficient human Me30966 cells assessed as cell mortality at 5 ug/mL after 24 hrs by trypan blue staining-based flow cytometric analysis; type: ADME; in short: as §2
[16] = molecular target: T1, ATP-dependent translocase ABCB1; test: Inhibition of p-gp in doxorubicin-resistant human Saos2 cells assessed as potentiation of doxorubicin-induced cytotoxicity by measuring cell survival at 0.5 ug/mL pretreated for 30 mins followed by 0.5 ug/mL doxorubicin addition measured after 72 hrs by MTT assay relative to doxorubicin-treated cell; type: cell-based; settings: saos-2, 72 h; in short: as §1
[17] = Cytotoxicity against P-gp-deficient human Me30966 cells assessed as cell mortality at 0.1 to 5 ug/mL after 4 hrs by trypan blue staining-based flow cytometric analysis; type: ADME; in short: as §2
[18] = Cytotoxicity against doxorubicin-resistant human Saos2 cells assessed as cell mortality at 0.1 to 5 ug/mL after 4 hrs by trypan blue staining-based flow cytometric analysis; settings: saos-2, 4 h; in short: as §2
[19] = Cytotoxicity against doxorubicin-resistant human Saos2 cells assessed as induction of morphological changes at 1 ug/mL by phase contrast microscopic analysis; type: cell-based; settings: saos-2; in short: as §3

## CC=C1CN(C)C2Cc3c([nH]c4ccccc34)C(c3cc4[nH]c5c(c4cc3OC)CCN3CC4CC(CC)C3C5(C(=O)OC)C4)CC1C2C(=O)OC (stereo not given) [VOACAMINE]
[1]
  inhibition (INH): Active
[2]
  Activity: Non-toxic
[3]
  Activity: Non-toxic
[4]
  Activity: Toxic
[5]
  Activity: Non-toxic
[6]
  Activity: Toxic
[7]
  Activity: Non-toxic
[8]
  inhibition (INH): Active
[9]
  Activity: Toxic
[10]
  inhibition (INH): Active
P-gp (ABCB1)
  viability at 72 h, 1 ug/mL: 50%
[11]
  Activity: Non-toxic
[12]
  inhibition (INH): Active
[13]
  inhibition (INH): Active
[14]
  inhibition (INH): Active
[15]
  Activity: Toxic
[16]
  inhibition (INH): Active
[17]
  Activity: Non-toxic
[18]
  Activity: Non-toxic
[19]
  Activity: Non-toxic
